Data: ChEMBL document CHEMBL3994574, “Novel hamamelitannin analogues for the treatment of biofilm related MRSA infections-A scaffold hopping approach” (Eur J Med Chem, 2017)

Experiments:
[1] = Inhibition of quorum sensing system in methicillin-resistant Staphylococcus aureus Mu50 assessed as potentiation of vancomycin-mediated reduction in CFU/biofilm after 24 hrs; design: species or system Staphylococcus aureus subsp. aureus Mu50
[2] = system: Staphylococcus aureus subsp. aureus Mu50; experiment: Inhibition of quorum sensing system in methicillin-resistant Staphylococcus aureus Mu50 assessed as potentiation of vancomycin-mediated reduction in CFU/biofilm at 100 uM after 24 hrs (reference value: 30 +/- 14%)
[3] = Inhibition of quorum sensing system in methicillin-resistant Staphylococcus aureus Mu50 assessed as potentiation of vancomycin-mediated reduction in CFU/biofilm preincubated for 20 hrs followed by vancomycin addition measured after 24 hrs; design: species or system Staphylococcus aureus subsp. aureus Mu50
[4] = system: Staphylococcus aureus subsp. aureus Mu50; experiment: Inhibition of quorum sensing system in methicillin-resistant Staphylococcus aureus Mu50 assessed as potentiation of vancomycin-mediated reduction in CFU/biofilm at 100 uM preincubated for 20 hrs followed by vancomycin addition measured after 24 hrs (reference value: 30 +/- 14%)
[5] = system: Staphylococcus aureus; experiment: Growth inhibition of methicillin-resistant Staphylococcus aureus Mu50 after 20 hrs by broth microdilution method
Outline: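 MRSA Mu50 grown in Mueller-Hinton broth at 37 °C, aerobic. MIC found in triplicate in flat-bottom 96-well plates, using a procedure from earlier work. Highest concentration tested was […].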

Compound	EC50 [1]	inhibition [2]	EC50 [3]	inhibition [4]	MIC [5]
O=C(OC[C@H]1OC(O)[C@@](O)(COC(=O)c2cc(O)c(O)c(O)c2)[C@@H]1O)c1cc(O)c(O)c(O)c1 (stereo not given in full) [HAMAMELITANNIN]	165 µM	57%	146 µM	57%	> 500 µM
O=C(NC[C@]1(O)CO[C@H](CNC(=O)c2ccccc2Cl)C1)c1ccccc1		65%		21%	> 500 µM
O=C(NC[C@@H]1C[C@H](CNC(=O)c2ccccc2Cl)CN1)c1ccccc1		50%		54%	> 500 µM
O=C(NC[C@H]1CN(C(=O)c2ccccc2)CCO1)c1ccccc1Cl		51%		-6%	> 500 µM
O=C(NC[C@]1(O)CO[C@H](CNC(=O)c2ccccc2Cl)[C@H]1O)c1ccccc1	7.98 µM	92%	0.389 µM	88%	> 500 µM
O=C(NC[C@H]1CN(C(=O)c2ccccc2Cl)CCO1)c1ccccc1		41%		-7%	> 500 µM
O=C(NC[C@@H]1CN[C@H](CNC(=O)c2ccccc2Cl)C1)c1ccccc1		47%		62%	> 500 µM
O=C(NC[C@@H]1O[C@H](CNC(=O)c2ccccc2Cl)[C@@H](O)[C@H]1O)c1ccccc1	3.71 µM	95%	2.6 µM	93%	> 500 µM
O=C(NC[C@@H]1CO[C@H](CNC(=O)c2ccccc2Cl)CO1)c1ccccc1	13.1 µM	91%	5.57 µM	95%	> 500 µM
